# Screening data from PubChem BioAssay.
# Rows were chosen to be rich in hits. Some 3.1% of all compounds tested hit in one or more screens of this group.
# MEKK2wt PB1 HTS = modulators of MEK5 binding to wildtype MEKK2, primary screen, biochemical, multiplex bead flow cytometry, Alexa488-MEK5; binding response (% of control), % at 10 µM; actives 1.1% (n = 290,000); Mitogen-activated protein kinase kinase kinase 2 (Homo sapiens), Q9Y2U5; Alexa488-MEK5 binding to MEKK2 WT; actives lie on both sides; in the data active = binding response below about 67% or above about 130%
# UBC13 inh = UBC13 polyubiquitin chain formation inhibitors, primary screen, biochemical, TR-FRET, uHTS; inhibition, % at 20 µM; actives 0.47% (n = 330,000); in the data active = inhibition above about 45%, passing the limit was not always enough
# Target sequence (P61088 whole entry, looked up): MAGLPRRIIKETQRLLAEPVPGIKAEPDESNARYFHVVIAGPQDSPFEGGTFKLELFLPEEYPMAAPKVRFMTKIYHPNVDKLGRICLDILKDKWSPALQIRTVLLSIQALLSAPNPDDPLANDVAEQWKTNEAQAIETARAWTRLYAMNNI
# MEKK2 mut-MEK5 = MEK5 binding signal on mutant MEKK2 PB1, primary screen, biochemical, multiplex bead flow cytometry, Alexa488-MEK5; percent response, % at 10 µM; actives 0.35% (n = 290,000); Alexa488-MEK5 binding to MEKK2 mutant; in the data active = percent response above about 24%, passing the limit was not always enough
# MEKK3 PB1 HTS = modulators of MEKK3-MEK5 PB1 binding, primary screen, biochemical, wildtype MEKK3, multiplex bead flow cytometry, Alexa488-MEK5; Mitogen-activated protein kinase kinase kinase 3 (Homo sapiens), Q99759; bead-based flow cytometry, Alexa488-MEK5 binding to MEKK3; actives lie on both sides; 0 = blocked by unlabeled MEK5, 100 = vehicle; binding response (% of control), % at 10 µM; actives 1.4% (n = 290,000); AID 1529, 2009;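 active = binding response more than 3 SD above or below the average of its plate-row segment, actives on both sides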;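 note: Alexa488 bead fluorescence after subtracting the streptavidin-only scavenger bead signal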
# PREPL inhibitor = PREPL enzyme inhibitors, primary screen, biochemical, fluorescence polarization | recombinant PREPL, fluorescence polarization activity-based probe | actives 0.68% (n = 320,000) | inhibition, % at 5.96 µM | Prolyl endopeptidase-like (Homo sapiens), Q4J6C6; in the data active = inhibition above about 43%;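 note: 0% = enzyme with DMSO and 100% = wells lacking enzyme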
# Apaf1 inhib = inhibitors of human Apaf-1 apoptosome, primary screen, biochemical, DEVD-Rh110 fluorescence, uHTS; actives 0.71% (n = 330,000); reconstituted apoptosome caspase-3 activity; Apoptotic protease-activating factor 1 (Homo sapiens), O14727; inhibition, % at 20 µM; active = inhibition of at least 40% at 20 µM;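 note: plate controls were DMSO wells for no effect and DEVD-CHO caspase inhibitor wells for full effect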
#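 Material: reconstituted apoptosome with Apaf-1, cytochrome c, caspase-9, procaspase-3, dATP / Buffer or medium: pH 7.5 Hepes buffer with CHAPS, BSA, DTT / Also added: cytochrome c with DEVD-Rh110 / Schedule: compound with Apaf-1, dATP, procaspase-3 30 min, then 50 min reaction, room temperature / Technique: rhodamine 110 fluorescence at Ex 480/Em 540 nm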
# MEKK2wt confirm = modulators of MEK5 binding to wildtype MEKK2, confirmation, biochemical, single concentration, multiplex bead flow cytometry | AID 1892, 2009 | Alexa488-MEK5 binding to MEKK2 WT; actives lie on both sides | actives 2.4% (n = 5,900) | shares compounds with MEKK3 PB1 HTS | binding response (% of control), % at 10 µM; in the data active = binding response below about 16% or above about 210%; inactive = in between
# MEKK2mut confirm = mutant MEKK2 PB1-MEK5 binding signal retest – biochemical, single concentration, multiplex bead flow cytometry, confirmation; shares compounds with MEKK3 PB1 HTS; Alexa488-MEK5 binding to MEKK2 mutant; percent response, % at 10 µM; actives 2% (n = 5,900); AID 1893, 2009; in the data active = percent response mostly above about 71%, no sharp cut-off; inactive = mostly below about 38%;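 note: higher means compound restores mutant binding toward wildtype level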
# MEKK3-MEK5 inh = MEKK3 wild-type PB1 binding to MEK5, inhibitors, confirmation, biochemical, bead multiplex flow cytometry, single concentration, wildtype; shares compounds with MEKK3 PB1 HTS; actives 1.8% (n = 5,900); binding response (% of control), % at 10 µM; Alexa488-MEK5 binding to MEKK3; active compounds read low;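 active = binding response below 72% of control, or above a set upper limit, though filed actives all read lower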;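 note: 100% = DMSO only wells and 0% = binding blocked by excess unlabeled MEK5; lower values mean stronger disruption of MEK5 binding to MEKK3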
# * marks the source's active call; other numbers are inactive results; . = no result given; [ ] = another dose, or the depositor's remark.
SMILES,MEKK2wt PB1 HTS,UBC13 inh,MEKK2 mut-MEK5,MEKK3 PB1 HTS,PREPL inhibitor,Apaf1 inhib,MEKK2wt confirm,MEKK2mut confirm,MEKK3-MEK5 inh
O=S(=O)(NC(=S)NC1CCCCC1)c1ccccc1,6.0*[inhibitor],-9,-23,4.0*[inhibitor],7,7,99,-2,100
CC(C)NC(=O)C1CCN(C(=O)N(C)C)CC1,-3.0*[inhibitor],-3,-20,1.0*[inhibitor],29,-10,97,-2,98
Cc1cc(C)c2nc3sc(C(=O)N4CCOCC4)c(N)c3cc2c1,17*[inhibitor],11,-13,29*[inhibitor],7,-14,102,0,97
Cc1ccc(C(=O)COC(=O)c2ccncc2)cc1[N+](=O)[O-],81,-1,-2,52*[inhibitor],6,-6,97,-5,102
COc1ccc(/C=C2\SC(N3CCc4ccccc4C3)=NC2=O)cc1,103,1,1,131*,-6,10,95,-10,99
COc1ccc(OC)c(C(c2c(O)nc(SC)[nH]c2=O)c2c(O)nc(SC)[nH]c2=O)c1,98,-1,1,99,-10,-1,.,.,.
COc1ccc(C(=O)CNC2=NCCC2)cc1,102,-11,3,102,-10,2,.,.,.
COc1ccc(NC(=O)CN(C)CC(=O)N2CC(=O)Nc3ccccc32)cc1,.,4,.,.,18,2,.,.,.
COc1ccc(CNc2nc(-c3cccnc3)nn2C(C)=O)cc1,7.0*[inhibitor],-2,-42,5.0*[inhibitor],14,-5,107,2,106
CCC(=O)c1cn(CC(=O)Nc2ccc(OC)cc2)c2ccccc12,103,7,-1,102,-1,1,.,.,.
CC1SCC(=O)N(CC(=O)Nc2ccc3c(c2)OCO3)C1=O (centres undefined),108,-4,11,102,-6,-7,.,.,.
O=C(NCc1cccnc1)C1CC(c2ccc(Cl)c(Cl)c2)=NO1 (centres undefined),93,-5,-1,99,-2,6,.,.,.
CCCn1c(-c2cccs2)nc2ccccc21,97,6,0,97,10,13,.,.,.
CCC(c1nnnn1Cc1cccs1)N1CCN(C(=O)c2ccco2)CC1 (centres undefined),-1.0*[inhibitor],13,-13,0.0*[inhibitor],2,-13,96,2,102
Cc1ccc(S(=O)(=O)N2C=CC(C(F)(F)F)=NCC2)cc1,1.0*[inhibitor],-8,-21,1.0*[inhibitor],0,3,97,-6,97
CCCCC(=O)OCC(=O)c1cc(C)n(-c2c(C)n(C)n(-c3ccccc3)c2=O)c1C,83,10,-3,65*[inhibitor],6,0,90,-10,89
CCn1cc(S(=O)(=O)NCCc2ccccc2OC)cn1,105,2,7,100,12,2,.,.,.
CCc1ccc(NC(=O)CCn2nc(C)c(S(=O)(=O)N3CCCCC3)c2C)cc1,101,-14,-1,99,0,16,.,.,.
